# Most compounds without a hit are left out; they make up all but 1.4% or so of the library.
# NS3 helicase inh: inhibitors of HCV NS3 helicase, primary screen, biochemical, Cy5 molecular beacon fluorescence; actives 0.56% (n = 290,000); inhibition, % at 10.9 µM; NS3 helicase DNA unwinding; AID 1800, 2009;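 active = inhibition above the mean of all tested compounds plus 3 SD, set per campaign, cut at about 35% in these data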;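 note: 0% = DMSO wells and 100% = thioflavine S control wells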
#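 Test system: hepatitis C virus NS3 helicase domain fragment enzyme. Also added: annealed dual-labelled DNA beacon duplex, ATP-started. Timing: 60 min unwinding reaction at 25 °C after ATP addition. Technique: Cy5 fluorescence. Measure: % inhibition of unwinding.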
# ZTA DNA inh: blocks Epstein-Barr virus ZTA, an EBNA-1 counter-screen; ZTA-DNA binding, fluorescence polarization; actives 0.15% (n = 320,000); inhibition, % at 11 µM; in the data active = inhibition above about 33%
# Target sequence (P03206 whole entry, looked up): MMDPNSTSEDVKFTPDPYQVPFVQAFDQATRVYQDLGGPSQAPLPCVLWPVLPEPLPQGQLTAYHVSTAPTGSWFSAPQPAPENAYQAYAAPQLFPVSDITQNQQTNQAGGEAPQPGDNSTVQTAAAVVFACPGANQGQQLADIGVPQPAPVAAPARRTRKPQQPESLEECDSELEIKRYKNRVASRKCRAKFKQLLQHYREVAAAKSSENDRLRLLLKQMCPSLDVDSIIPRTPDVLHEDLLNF
# EBNA-1 inh: EBNA-1 DNA-binding inhibitors, primary screen, biochemical, fluorescence polarization; actives 0.34% (n = 300,000); AID 1950, 2009; inhibition, % at 14.8 µM; in the data active = inhibition above about 28%
# Fh CTSL1 inh: Fasciola hepatica cathepsin L1 inhibitors, primary screen, counter-screen for PFM18AAP inhibitor project, biochemical, QFRET, fluorogenic peptide substrate | actives 0.49% (n = 300,000) | inhibition, % at 5.96 µM | recombinant F. hepatica cathepsin L1, Z-Leu-Arg-MCA fluorescence;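 active = inhibition above the mean of all tested compounds plus 3 SD, set per screening campaign, cut at about 17% in these data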;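 note: 0% = plate median of test compound wells and 100% = 1 µM Z-Phe-Ala-diazomethylketone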
# NS3 hel confirm: HCV NS3 helicase inhibitors, retest, confirmation, biochemical, Cy5 molecular beacon fluorescence, triplicate | shares compounds with NS3 helicase inh | NS3 helicase DNA unwinding | inhibition, % at 10.9 µM | actives 31% (n = 1,600);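 active = inhibition above the mean of all tested compounds plus 3 SD, cutoff set per campaign, cut at about 36% in these data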
# DNA FID counter: compounds displacing fluorescent DNA intercalator, artefact control for HCV NS3 helicase inhibitor project, biochemical, FID fluorescence, triplicate | inhibition, % at 7.9 µM | actives 4% (n = 1,600) | shares compounds with NS3 helicase inh | DNA fluorescent intercalator displacement | AID 1945, 2009; in the data active = inhibition above about 37%;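 note: 0% = vehicle and 100% = reference compound; higher means more displacement of ethidium bromide from the DNA hairpin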
# Numbers without * were called inactive; . = not tested or not shown.
SMILES,NS3 helicase inh,ZTA DNA inh,EBNA-1 inh,Fh CTSL1 inh,NS3 hel confirm,DNA FID counter
Cc1ccc(C)c(OCCn2cc(/C=C(\C#N)C(=O)NCc3cccs3)c3ccccc32)c1,5,-4,8,3,.,.
CCOC(=O)N/N=C(/C)c1ccc(N2C(=O)C3CCCCC3C2=O)cc1 (centres undefined),4,14,2,-2,.,.
O=C(NNC(=O)c1cc2ccccc2cc1O)Nc1ccccc1F,46*,-2,-1,3,-8,-4
O=C(COC(=O)c1ccccc1Nc1ccccc1)NCc1ccccc1Cl,9,-3,-4,2,.,.
COc1cccc(/C=C(/C(=O)OCC(=O)NC2CCCCCCC2)c2ccccc2)c1,-4,-7,1,-1,.,.
O=[N+]([O-])c1ccc(-n2nnnc2-c2ccccc2)cc1,0,-5,11,-8,.,.
CC1SCC(=O)N(CC(=O)NCc2ccccc2)C1=O (centres undefined),-8,-9,-2,2,.,.
Cc1ccc(-n2cccc2/C=C2\C(=N)N3N=C(C(C)C)SC3=NC2=O)cc1,42*,4,6,6,35,-28
CCC(C)CCCCCCCCCCC(=O)O (centres undefined),.,7,-3,3,.,.
Cc1cc(C)c2c(n1)SCC(=O)N2CC(=O)Nc1cc(F)ccc1F,2,-1,-6,0,.,.
CCOc1ccc(C(=O)Nc2nnc(S(=O)(=O)N(C)Cc3ccco3)s2)cc1,57*,-4,-12,2,2,-5
Cn1cccc1Cc1nnc(SCC(=O)Nc2cccc(F)c2)n1CCc1ccccc1,42*,10,5,5,-6,-27
CC(=O)N(C(C)=O)N1C(=O)/C(=C/c2ccc(Cl)cc2)SC1=S,-6,-2,-5,-2,.,.
CCN(CC)C(=O)CSC1=N/C(=C/c2ccco2)C(=O)N1c1ccc(OC)c(Cl)c1,38*,-14,1,0,-9,-28
CCc1nc2c(sc3nc4c(cc32)COC(C)(C)C4)c(=O)n1Cc1ccco1,40*,11,4,3,-16,-14
CCCCn1c(N)nc2ccccc21,-7,-11,-1,-1,.,.
CCCc1c(C)c2ccc(OCC(C)=O)cc2oc1=O,0,-5,-9,1,.,.
COc1ccc(/C=N/NC2=NS(=O)(=O)c3ccccc32)cc1OC(C)=O,52*,1,-10,-1,0,-1
CC(=C\c1ccco1)/C=C1/SC(=S)N(CC(=O)O)C1=O,45*,-16,3,6,3,-1
CCOC(=O)c1sc2nc3c(SCC(=O)O)cc(C(=O)c4cc(F)ccc4O)cn3c(=O)c2c1C,36*,10,4,4,52*,65*
CCOC(=O)c1c(C)[nH]c(C(=O)OCC(=O)Nc2cc(Cl)ccc2OC)c1C,2,16,13,-2,.,.
CCN1c2ccc(S(=O)(=O)N3CCOCC3)cc2N(Cc2ccc(OC)cc2)C1C (centres undefined),-35,6,2,2,.,.
CCc1nc2ccc(C(=O)NCCc3ccc(OC)c(OC)c3)cc2nc1CC,0,0,1,0,.,.
O=S(=O)(NCCO)c1ccc2c(c1)Cc1cc(S(=O)(=O)NCCO)ccc1-2,12,8,-24,0,.,.
COc1ccc(NC(=S)NNc2ccc(S(=O)(=O)Nc3ccccc3C(=O)O)cc2[N+](=O)[O-])cc1,40*,6,5,-2,83*,27
SMILES,NS3 helicase inh,ZTA DNA inh,EBNA-1 inh,Fh CTSL1 inh,NS3 hel confirm,DNA FID counter
Cc1ccc(-c2nc(=S)c3c(n2Cc2ccco2)CCCC3)cc1,41*,.,.,.,18,-2
O=C(O)c1ccc2nc(-c3ccco3)c(-c3ccco3)nc2c1,45*,.,.,.,67*,10
CC1CC/C(=C\c2ccc3c(c2)OCO3)C(=O)/C1=C/c1ccc2c(c1)OCO2 (centres undefined),38*,-14,-4,11,-8,1
CCOc1ccc(-c2cccc(NC(=O)c3ccc(Br)o3)c2)nn1,.,7,1,2,.,.
N=C1/C(=C/c2cccs2)C(=O)N=C2SN=C(SCc3ccccc3)N12,18,-11,-3,2,.,.
Cc1ccc(NC(=O)COc2ccc(/C=N/NC(=O)CSCc3ccccc3)cc2)cc1,-14,-18,11,0,.,.
O=C(N/N=C/c1c(O)ccc2ccccc12)c1cccnc1,87*,1,-25,-3,29,-18
CCCCn1c(/C=C/c2ccco2)nc2ccccc21,44*,-34,-7,0,-14,-9
